The record followed here is ChEMBL document CHEMBL4813946, “Discovery of novel 4-azaaryl-N-phenylpyrimidin-2-amine derivatives as potent and selective FLT3 inhibitors for acute myeloid leukaemia with FLT3 mutations” (Eur J Med Chem, 2021).

The test system of assay [1] is MV4-11. The assay is described as follows: Antiproliferative activity against human MV4-11 cells incubated for 72 hrs by resazurin assay. Format: functional. Summed up: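 Cells seeded and pre-incubated 24 h at 37 °C, 5% CO2, then given a five-fold dilution series of compound (from 10 mM DMSO stock) in medium, in triplicate. Resazurin added after 72 h exposure, 4 h in dark at 37 °C. Fluorescence read at 570/585 nm, normalised to DMSO vehicle. GI50 by non-linear regression; mean ± SD of at least two replicates.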
In general terms: The colour change of resazurin is a common sign of viable cells or microbes.

The target of assay [2] is T1, Receptor-type tyrosine-protein kinase FLT3 (Homo sapiens, UniProt P36888).
T1 sequence (P36888 whole entry): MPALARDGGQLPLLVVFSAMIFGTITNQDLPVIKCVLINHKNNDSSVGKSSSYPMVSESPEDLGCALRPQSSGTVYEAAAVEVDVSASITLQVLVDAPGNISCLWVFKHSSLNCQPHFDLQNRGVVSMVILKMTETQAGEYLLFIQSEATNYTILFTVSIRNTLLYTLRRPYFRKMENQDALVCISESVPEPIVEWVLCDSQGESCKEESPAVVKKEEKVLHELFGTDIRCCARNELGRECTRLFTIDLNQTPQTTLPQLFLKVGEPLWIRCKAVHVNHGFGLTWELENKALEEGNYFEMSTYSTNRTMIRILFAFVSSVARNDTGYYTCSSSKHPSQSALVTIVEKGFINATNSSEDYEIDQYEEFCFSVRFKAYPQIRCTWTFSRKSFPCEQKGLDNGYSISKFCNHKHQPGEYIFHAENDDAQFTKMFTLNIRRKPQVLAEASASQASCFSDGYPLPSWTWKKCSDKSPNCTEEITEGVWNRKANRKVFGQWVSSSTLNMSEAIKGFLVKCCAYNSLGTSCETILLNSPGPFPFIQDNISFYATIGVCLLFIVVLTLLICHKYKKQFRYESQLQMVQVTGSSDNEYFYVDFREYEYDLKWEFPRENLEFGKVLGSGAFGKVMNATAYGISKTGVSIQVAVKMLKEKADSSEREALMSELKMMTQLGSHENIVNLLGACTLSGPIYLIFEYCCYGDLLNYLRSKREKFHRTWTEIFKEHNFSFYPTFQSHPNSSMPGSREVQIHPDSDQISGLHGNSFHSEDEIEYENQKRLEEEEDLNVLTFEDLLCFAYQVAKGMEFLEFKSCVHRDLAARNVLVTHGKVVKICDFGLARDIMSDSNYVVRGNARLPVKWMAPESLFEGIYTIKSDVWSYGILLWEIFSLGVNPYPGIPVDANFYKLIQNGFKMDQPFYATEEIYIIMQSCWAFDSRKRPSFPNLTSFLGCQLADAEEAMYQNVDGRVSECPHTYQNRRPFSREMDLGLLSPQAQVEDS
Briefly: Inhibition of wild type FLT3 (unknown origin) using Glu/Tyr peptide substrate incubated for 120 mins measured after 40 mins incubation under dark by ADP-glo based luminescence assay. The gist of the method: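 In-house ADP-Glo assay with poly(Glu,Tyr) 4:1 substrate in 40 mM Tris pH 7.5, 20 mM MgCl2, 50 µM DTT, 0.1 mg/mL BSA. Kinase at 20 nM. ADP-Glo reagent 40 min in the dark, detection reagent 30–40 min, then luminescence. Ki was derived from IC50 by Cheng-Prusoff.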
On the technique in general: In ADP-Glo the light output rises with the ADP produced.

The target of assay [3] is Receptor-type tyrosine-protein kinase FLT3 (Homo sapiens, UniProt P36888, ITD). Briefly: Inhibition of FLT3 ITD mutant (unknown origin) using Glu/Tyr peptide substrate incubated for 80 mins measured after 40 mins incubation under dark by ADP-glo based luminescence assay.
For assay [4], the target named is Cyclin-dependent kinase 2/cyclin E1 (Homo sapiens, UniProt P24941). The assay is described as follows: Inhibition of CDK2/cyclin E (unknown origin) using histone 1 protein substrate incubated for 120 mins measured after 40 mins incubation under dark by ADP-glo based luminescence assay. Format: protein-complex assay. The gist of the method:
(§1)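 In-house ADP-Glo assay with 2 mM DMSO stocks. Kinases were CDK1/cyclin B at 1 nM, CDK2/cyclin E1 at 10 nM and CDK7/cyclin H/MAT1 at 40 nM. Substrate was histone 1 for CDK1 and CDK2, and a RNA pol II CTD peptide for CDK7. Compound at 8–10 concentrations, 1:3 serial, final DMSO 0.5%. Reactions ran 60–120 min at room temperature, then ADP-Glo reagent 40 min in the dark, then detection reagent 40 min, read by luminescence. Ki was derived from IC50 by Cheng-Prusoff.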

Assay [5] deals with Cyclin-dependent kinase 1/cyclin B1 (Homo sapiens, UniProt P06493). Briefly: Inhibition of CDK1/cyclin B (unknown origin) using histone 1 protein substrate incubated for 120 mins measured after 40 mins incubation under dark by ADP-glo based luminescence assay. Type of assay: protein-complex assay. Summed up:
as §1

In assay [6] the target is CDK7/Cyclin H/MNAT1 (Homo sapiens, UniProt P50613). The assay is described as follows: Inhibition of CDK7/cyclin H/MAT1 (unknown origin) using HYSPTSPSYSPTSPSYSPTSPSKKKK-O substrate incubated for 120 mins measured after 40 mins incubation under dark by ADP-glo based luminescence assay. Type of assay: protein-complex assay. Summed up:
as §1

Sequence of Cyclin-dependent kinase 1/cyclin B1 (P06493 whole entry): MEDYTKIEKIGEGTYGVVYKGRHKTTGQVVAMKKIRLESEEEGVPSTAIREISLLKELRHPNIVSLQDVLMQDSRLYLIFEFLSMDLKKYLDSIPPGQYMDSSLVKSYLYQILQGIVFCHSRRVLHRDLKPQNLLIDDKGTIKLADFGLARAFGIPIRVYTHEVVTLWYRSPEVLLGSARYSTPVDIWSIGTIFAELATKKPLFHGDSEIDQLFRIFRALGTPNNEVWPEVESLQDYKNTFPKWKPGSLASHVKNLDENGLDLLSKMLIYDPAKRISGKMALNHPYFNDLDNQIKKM
Sequence of Cyclin-dependent kinase 1/cyclin B1 (P14635 whole entry, further chain): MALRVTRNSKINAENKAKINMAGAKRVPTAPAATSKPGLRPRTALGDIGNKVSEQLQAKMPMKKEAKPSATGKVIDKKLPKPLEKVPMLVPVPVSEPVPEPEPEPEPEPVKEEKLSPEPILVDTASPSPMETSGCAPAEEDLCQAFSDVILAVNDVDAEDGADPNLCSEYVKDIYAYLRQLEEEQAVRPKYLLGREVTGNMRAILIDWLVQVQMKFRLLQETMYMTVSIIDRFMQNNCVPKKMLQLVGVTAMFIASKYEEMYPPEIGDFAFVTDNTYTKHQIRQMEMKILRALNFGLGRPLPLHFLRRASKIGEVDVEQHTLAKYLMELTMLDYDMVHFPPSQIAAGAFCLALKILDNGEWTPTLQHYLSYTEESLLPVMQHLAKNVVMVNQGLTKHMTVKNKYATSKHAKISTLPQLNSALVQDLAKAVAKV
Sequence of CDK7/Cyclin H/MNAT1 (P51946 whole entry): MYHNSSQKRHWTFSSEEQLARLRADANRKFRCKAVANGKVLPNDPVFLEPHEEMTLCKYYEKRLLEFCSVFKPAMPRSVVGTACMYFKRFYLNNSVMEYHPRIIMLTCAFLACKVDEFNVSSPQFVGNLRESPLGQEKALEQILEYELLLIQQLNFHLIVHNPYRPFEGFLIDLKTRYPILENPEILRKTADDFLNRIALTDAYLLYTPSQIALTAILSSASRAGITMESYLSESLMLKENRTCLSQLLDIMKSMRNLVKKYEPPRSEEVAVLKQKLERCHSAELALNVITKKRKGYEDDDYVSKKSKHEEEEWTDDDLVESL
Sequence of CDK7/Cyclin H/MNAT1 (P50613 whole entry): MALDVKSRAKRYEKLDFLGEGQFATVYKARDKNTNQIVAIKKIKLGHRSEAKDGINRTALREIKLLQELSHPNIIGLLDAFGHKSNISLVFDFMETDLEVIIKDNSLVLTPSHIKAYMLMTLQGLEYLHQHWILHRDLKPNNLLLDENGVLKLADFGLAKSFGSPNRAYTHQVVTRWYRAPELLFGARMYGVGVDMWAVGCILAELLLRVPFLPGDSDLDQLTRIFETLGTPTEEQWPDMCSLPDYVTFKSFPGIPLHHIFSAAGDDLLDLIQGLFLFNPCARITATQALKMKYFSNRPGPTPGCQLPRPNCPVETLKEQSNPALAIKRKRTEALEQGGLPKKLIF
Sequence of CDK7/Cyclin H/MNAT1 (P51948 whole entry, further chain): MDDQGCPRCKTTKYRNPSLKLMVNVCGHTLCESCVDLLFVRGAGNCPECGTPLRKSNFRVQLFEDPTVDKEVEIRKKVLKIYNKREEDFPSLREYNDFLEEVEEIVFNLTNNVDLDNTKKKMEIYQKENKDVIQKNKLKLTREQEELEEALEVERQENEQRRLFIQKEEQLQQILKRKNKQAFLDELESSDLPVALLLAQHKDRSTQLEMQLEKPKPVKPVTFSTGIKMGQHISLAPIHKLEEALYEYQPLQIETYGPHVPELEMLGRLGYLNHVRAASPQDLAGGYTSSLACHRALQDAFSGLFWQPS

For the compound `CC(=O)N1CCCN(c2cccc(Nc3nccc(-c4cnc5n(C)cccc4-5)n3)c2)CC1`, the GI50 (in general, the concentration giving 50% growth inhibition) in assay [1] turned out to be 24 nM. In addition, the Ki – broadly, the dissociation constant of the complex between target and ligand, obtained from inhibition or displacement – in assay [2] was 1 nM; in assay [3] it was 0.7 nM; in assay [4], over 5000 nM; in assay [5] it was 1760 nM; in assay [6], over 5000 nM.

On to `CN1CCN(c2cccc(Nc3nccc(-c4cn(C)c5ncccc45)n3)c2)CC1`, for which the GI50 in assay [1] came out at 24 nM. Moreover, the Ki in assay [2] was 40 nM; in assay [3], 13 nM; in assay [4], 970 nM; in assay [5], over 5000 nM; in assay [6], over 5000 nM.

`CC(=O)N1CCN(c2ccc(Nc3nccc(-c4c[nH]c5ncccc45)n3)cc2)CC1` returned a GI50 in assay [1] of under 1 nM. For the same compound, the Ki was 0.8 nM in assay [2]; 0.1 nM in assay [3]; 49 nM in assay [4]; 91 nM in assay [5]; over 5000 nM in assay [6].

In assay [1], `CC(=O)N1CCN(c2ccc(Nc3nccc(-c4cn(S(=O)(=O)c5ccc(C)cc5)c5ccccc45)n3)cc2)CC1` came in with a GI50 of 1560 nM. For the same compound, the inhibition constant Ki in assay [2] is over 5000 nM; in assay [3], 128 nM; in assay [4], over 5000 nM; in assay [5], over 5000 nM; in assay [6] it was over 5000 nM.

On to `CC(=O)N1CCN(c2ccc(Nc3ncc(C#N)c(-c4c[nH]c5ccccc45)n3)cc2)CC1`, for which the GI50 in assay [1] turned out to be 4 nM. Further, the inhibition constant (Ki) was 4 nM in assay [2]; 0.4 nM in assay [3]; over 5000 nM in assay [4]; 4050 nM in assay [5]; 426 nM in assay [6].

In turn, `CN1CCN(c2cccc(Nc3nccc(-c4c[nH]c5cccnc45)n3)c2)CC1` came in with a GI50 in assay [1] of 405 nM. Besides, the Ki in assay [2] was 217 nM; in assay [3], 20 nM; in assay [4], over 5000 nM; in assay [5], over 5000 nM; in assay [6], over 5000 nM.

The compound `CC(=O)N1CCN(c2ccc(Nc3nccc(-c4c[nH]c5ccccc45)n3)cc2)CC1` gave a GI50 in assay [1] of 33 nM. Besides, the Ki in assay [2] was 22 nM; in assay [3], 11 nM; in assay [4], over 5000 nM; in assay [5] it was over 5000 nM; in assay [6], over 5000 nM.

For the compound `CC(=O)N1CCCN(c2cccc(Nc3nccc(-c4c[nH]c5cccnc45)n3)c2)CC1`, in assay [1], it took 688 nM to inhibit growth by half (GI50). Besides, the Ki in assay [2] is 150 nM; in assay [3], 107 nM; in assay [4], over 5000 nM; in assay [5], over 5000 nM; in assay [6], over 5000 nM.

Consider `CC(=O)N1CCN(c2ccc(Nc3ncc(C#N)c(-c4cn(C)c5ccccc45)n3)cc2)CC1`, for which the GI50 in assay [1] came to 30 nM. Besides, the Ki in assay [2] turned out to be 37 nM; in assay [3] it was 7 nM; in assay [4], 1120 nM; in assay [5], 1580 nM; in assay [6], 1620 nM.

`CC(=O)N1CCCN(c2cccc(Nc3nccc(-c4c[nH]c5ncccc45)n3)c2)CC1`: the GI50 in assay [1] was 20 nM. Besides, the Ki in assay [2] was determined as 0.4 nM; in assay [3] it was 0.1 nM; in assay [4], 31 nM; in assay [5], 51 nM; in assay [6], 29 nM.

On to `CC(=O)N1CCN(c2ccc(Nc3ncc(C#N)c(-c4c(C)[nH]c5ccccc45)n3)cc2)CC1`, for which growth in assay [1] was halved (GI50) at 390 nM. Further, the Ki is 119 nM in assay [2]; 2 nM in assay [3]; 2170 nM in assay [4]; over 5000 nM in assay [5]; 536 nM in assay [6].

In assay [1], `CN1CCN(c2cccc(Nc3nccc(-c4c[nH]c5ncccc45)n3)c2)CC1` returned a GI50 of 5 nM. For the same compound, the Ki in assay [2] is 4 nM; in assay [3], 2 nM; in assay [4], 84 nM; in assay [5], 531 nM; in assay [6], 142 nM.

With `CC(=O)N1CCN(c2ccc(Nc3nccc(-c4n[nH]c5ccccc45)n3)cc2)CC1`, the 50% growth inhibitory concentration (GI50) in assay [1] was 346 nM. Also, the Ki in assay [2] was over 5000 nM; in assay [3], 207 nM; in assay [4] it was over 5000 nM; in assay [5], over 5000 nM; in assay [6], over 5000 nM.

In assay [1], `CC(=O)N1CCCN(c2cccc(Nc3nccc(-c4n[nH]c5ccccc45)n3)c2)CC1` had a GI50 of 18 nM. Further, the Ki in assay [2] is 1 nM; in assay [3], 0.6 nM; in assay [4], over 5000 nM; in assay [5], 727 nM; in assay [6], over 5000 nM.

As to `CCc1nc(C(N)=O)c(Nc2ccc(N3CCC(N4CCN(C)CC4)CC3)c(OC)c2)nc1NC1CCOCC1` [GILTERITINIB], halving of growth in assay [1] (GI50) required 2 nM. The inhibition constant Ki was 1480 nM in assay [4], over 5000 nM in assay [5] and over 5000 nM in assay [6].

In the case of `CC(=O)N1CCN(c2ccc(Nc3nccc(-c4cn(C)c5ccccc45)n3)cc2)CC1`, the GI50 in assay [1] stood at 252 nM. The Ki is 149 nM in assay [2]; 133 nM in assay [3]; over 5000 nM in assay [4]; over 5000 nM in assay [5]; over 5000 nM in assay [6].

Take `CC(=O)N1CCN(c2ccc(Nc3nccc(-c4c[nH]c5cccnc45)n3)cc2)CC1`: the GI50 in assay [1] was 420 nM. The Ki is 32 nM in assay [2]; 4 nM in assay [3]; over 5000 nM in assay [4]; over 5000 nM in assay [5]; over 5000 nM in assay [6].

For the compound `CC(=O)N1CCN(c2ccc(Nc3nccc(-c4nn(C)c5ccccc45)n3)cc2)CC1`, in assay [1], the GI50 is 181 nM. The Ki was 883 nM in assay [2]; 274 nM in assay [3]; over 5000 nM in assay [4]; over 5000 nM in assay [5]; over 5000 nM in assay [6].
